Data set [1] concerns rhinovirus A67. Kind of data set: Tested for antirhinoviral activity against the rhinovirus serotype 67. The data set is classed as functional. The settings on record: Rhinovirus A. The procedure, abridged: (§1)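 Selected compounds were tested across a 15-serotype rhinovirus panel: the five secondary serotypes plus 10 more. An MIC was recorded for each serotype. MIC80, the concentration inhibiting 80% of serotypes tested, was also derived from this panel.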

Data set [2] concerns rhinovirus B14. Kind of data set: Tested for antirhinoviral activity against the rhinovirus serotype 14. The data set is classed as functional, human rhinovirus type 14. The settings on record: Rhinovirus B. The procedure, abridged: as §1
Data set [3] deals with rhinovirus A15. Kind of data set: Tested for antirhinoviral activity against the rhinovirus serotype 15. The settings on record: Rhinovirus A. The class given is functional. In outline: as §1
In data set [4] the test system is rhinovirus A50. Put plainly: Tested for antirhinoviral activity against the rhinovirus serotype 50. The class given is functional. Particulars: Rhinovirus A. In outline:
as §1

Data set [5] has as its system rhinovirus A2. Put plainly: Tested for antirhinoviral activity against the rhinovirus serotype 2. The class given is functional, human rhinovirus type 2. Particulars: Rhinovirus A. The procedure, abridged: as §1
In data set [6] the test system is rhinovirus A89. Put plainly: Tested for antirhinoviral activity against the rhinovirus serotype 89. The class given is functional, human rhinovirus type 89. The settings on record: Rhinovirus A. The procedure, abridged:
as §1

Data set [7] deals with rhinovirus A25. Put plainly: Tested for antirhinoviral activity against the rhinovirus serotype 25; IA is inactive. The data set is classed as functional, organism-based. The procedure, abridged: as §1
The subject of data set [8] is rhinovirus A30. Put plainly: Tested for antirhinoviral activity against the rhinovirus serotype 30. The class given is functional. Particulars: Rhinovirus A. In outline: as §1
In data set [9] the test system is rhinovirus A2. Kind of data set: Antiviral activity determined by ability to inhibit the HRV-2( human rhinovirus type -2) virus by plaque reduction assay in vitro. The class given is functional. Particulars: Rhinovirus A. The procedure, abridged:
(§2)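 Plaque reduction assay against human rhinovirus type 2 (HRV-2), following an earlier reported method. The value is the MIC, the minimum inhibitory concentration.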
(In a plaque reduction assay, fewer plaques than in the control indicate reduced infectivity or spread.)

Data set [10] has as its system Human rhinovirus sp. Put plainly: Mean of MIC's was determined for the five types of virus like HRV-2, HRV-1A,HRV-22,HRV-41 and HRV-50. The data set is classed as functional. In outline: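 MIC measured by plaque reduction against HRV-2 first. The value is the mean of the MICs across these five serotypes.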
Data set [11] has as its system rhinovirus A41. Put plainly: Tested for antirhinoviral activity against the rhinovirus serotype 41. The class given is functional. The settings on record: Rhinovirus A. In outline: as §1
In data set [12] the test system is rhinovirus A2. Put plainly: Antirhinovirus activity was assessed and the maximum testable concentration that causes no apparent effects on the cell monolayers was determined against HRV-2 virus in vitro. The class given is functional, human rhinovirus type 2.
In data set [13] the test system is rhinovirus B86. Put plainly: Tested for antirhinoviral activity against the rhinovirus serotype 86. The data set is classed as functional. Particulars: Rhinovirus B. In outline: as §1
In data set [14] the test system is Human rhinovirus 1A. Kind of data set: Tested for antirhinoviral activity against the rhinovirus serotype 1A. The class given is functional. In outline:
as §1

Data set [15] deals with rhinovirus A1B. Kind of data set: Tested for antirhinoviral activity against the rhinovirus serotype 1B; IA is inactive. The class given is functional, organism-based. The settings on record: human rhinovirus type 1b. In outline:
as §1

Data set [16] deals with rhinovirus A22. Kind of data set: Tested for antirhinoviral activity against the rhinovirus serotype 22. The class given is functional. Particulars: Rhinovirus A. The procedure, abridged: as §1
Data set [17] deals with rhinovirus A21. Put plainly: Tested for antirhinoviral activity against the rhinovirus serotype 21. Particulars: Rhinovirus A. The class given is functional. In outline:
as §1

The subject of data set [18] is human rhinovirus (15-serotype panel). Put plainly: Antirhinovirus activity was determined by the ability to inhibit the growth of 80% of a panel of 15 human rhinovirus serotypes.
The test system of data set [19] is rhinovirus B6. Put plainly: Tested for antirhinoviral activity against the rhinovirus serotype 6. The settings on record: Rhinovirus B. The class given is functional. The procedure, abridged: as §1
The test system of data set [20] is rhinovirus A1B. Put plainly: Tested for antirhinoviral activity against the rhinovirus serotype 1B. The class given is functional, human rhinovirus type 1b. Particulars: Rhinovirus A. In outline: as §1
Data set [21] is described as follows: Partition coefficient (logP). The class given is physicochemical. The settings on record: octanol/water.
Data set [22] relates to rhinovirus A25. Put plainly: Tested for antirhinoviral activity against the rhinovirus serotype 25. The class given is functional. Particulars: Rhinovirus A. The procedure, abridged:
as §1

The subject of data set [23] is rhinovirus A2. Kind of data set: Antirhinovirus activity was determined by the ability to inhibit the HRV-2 (human rhinovirus type -2) virus by plaque reduction assay in vitro. The settings on record: Rhinovirus A. The class given is functional. The procedure, abridged: as §2

Values after ≈ are worked out from the molar mass of the structure shown. Active and inactive are the calls of the source. The rule behind the calls is not given here.

For orientation: logP means a log measure of how a compound divides between an organic and an aqueous phase. Read a high logP as higher lipophilicity.

With `Cc1cc(CCCCCOc2ccc(C3=NCCO3)cc2)on1`, the MIC in data set [1] came out at 2.4 µM (≈ 0.755 µg/mL); in data set [2], 0.7 µM (≈ 0.22 µg/mL); in data set [3], 1.5 µM (≈ 0.472 µg/mL); in data set [4], 1.5 µM (≈ 0.472 µg/mL); in [5], 1.1 µM (≈ 0.346 µg/mL); in [6], 0.4 µM (≈ 0.126 µg/mL). Further, the MIC is 0.3 µM (≈ 0.0943 µg/mL) in data set [8]; 1.1 µM (≈ 0.346 µg/mL) in data set [9]; 5.2 µM (≈ 1.63 µg/mL) in data set [10]; 15 µM (≈ 4.72 µg/mL) in data set [11]; 0.2 µM (≈ 0.0629 µg/mL) in data set [13]; 7 µM (≈ 2.2 µg/mL) in [14]. In addition, the MIC in data set [16] was found to be 0.9 µM (≈ 0.283 µg/mL); in data set [17], 1.2 µM (≈ 0.377 µg/mL); in [19], 0.06 µM (≈ 0.0189 µg/mL). In addition, the MIC entry in data set [7] and in data set [15] was “inactive” throughout. For the same compound, in data set [12], the MTL is 9.9 µM. This compound had an MIC80 in data set [18] of 7 µM (≈ 2.2 µg/mL).

As to `COc1cc(C2=NCCO2)ccc1OCCCCCc1cc(C)no1`, the MIC in data set [1] came out at 1 µM (≈ 0.344 µg/mL); in data set [2] it was 1.7 µM (≈ 0.585 µg/mL); in data set [3], 0.6 µM (≈ 0.207 µg/mL); in [4] it was 0.4 µM (≈ 0.138 µg/mL); in data set [20], 1.8 µM (≈ 0.62 µg/mL); in data set [5] it was 0.3 µM (≈ 0.103 µg/mL). Also, the MIC amounted to 0.7 µM (≈ 0.241 µg/mL) in data set [6]; 0.2 µM (≈ 0.0689 µg/mL) in [8]; 0.3 µM (≈ 0.103 µg/mL) in data set [9]; 4.5 µM (≈ 1.55 µg/mL) in [10]; 14 µM (≈ 4.82 µg/mL) in [11]; 1.9 µM (≈ 0.654 µg/mL) in data set [13]. Also, the MIC in [14] was found to be 6.7 µM (≈ 2.31 µg/mL); in data set [16], 0.8 µM (≈ 0.276 µg/mL); in [17], 0.2 µM (≈ 0.0689 µg/mL); in data set [19] it was 1 µM (≈ 0.344 µg/mL). In addition, in data set [7], the IA result was “inactive”. Further, the MTL in data set [12] was 37 µM. This compound also yielded a logP in [21] of 3.44. Moreover, in data set [18], the MIC80 was 1.9 µM (≈ 0.654 µg/mL).

On to `Cc1cc(CCCCCOc2ccc(C3=NCCO3)cc2Br)on1`, for which the MIC was 0.2 µM (≈ 0.0787 µg/mL) in [1]; 2 µM (≈ 0.787 µg/mL) in [2]; 0.2 µM (≈ 0.0787 µg/mL) in data set [3]; 0.1 µM (≈ 0.0393 µg/mL) in data set [4]; 0.1 µM (≈ 0.0393 µg/mL) in data set [20]; 0.05 µM (≈ 0.0197 µg/mL) in data set [5]. Besides, the MIC in data set [6] amounted to 0.02 µM (≈ 0.00787 µg/mL); in data set [22] it was 1.8 µM (≈ 0.708 µg/mL); in [8], 0.08 µM (≈ 0.0315 µg/mL); in [23] it was 0.04 µM (≈ 0.0157 µg/mL); in [10], 0.4 µM (≈ 0.157 µg/mL); in [11], 1.4 µM (≈ 0.551 µg/mL). For the same compound, the MIC in [13] worked out at 1.4 µM (≈ 0.551 µg/mL); in data set [14], 0.5 µM (≈ 0.197 µg/mL); in [16], 0.05 µM (≈ 0.0197 µg/mL); in data set [17] it was 0.01 µM (≈ 0.00393 µg/mL); in data set [19] it was 1.1 µM (≈ 0.433 µg/mL). For the same compound, the MTL in data set [12] was determined as 7.9 µM. Also, in [21], the logP is 4.42. Further, the MIC80 in data set [18] is 1.4 µM (≈ 0.551 µg/mL).

As to `CC(=O)c1cc(C2=NCCO2)ccc1OCCCCCc1cc(C)no1`, the MIC in [1] amounted to 0.6 µM (≈ 0.214 µg/mL); in data set [2], 7.3 µM (≈ 2.6 µg/mL); in data set [3] it was 0.4 µM (≈ 0.143 µg/mL); in [4], 0.2 µM (≈ 0.0713 µg/mL); in data set [20], 0.3 µM (≈ 0.107 µg/mL); in data set [5], 0.1 µM (≈ 0.0356 µg/mL). For the same compound, the MIC was found to be 2 µM (≈ 0.713 µg/mL) in data set [6]; 2.2 µM (≈ 0.784 µg/mL) in data set [22]; 0.3 µM (≈ 0.107 µg/mL) in [8]; 0.1 µM (≈ 0.0356 µg/mL) in [9]; 1.1 µM (≈ 0.392 µg/mL) in data set [10]; 2.9 µM (≈ 1.03 µg/mL) in data set [11]. Also, the MIC in [13] came out at 6.5 µM (≈ 2.32 µg/mL); in [14], 2.2 µM (≈ 0.784 µg/mL); in data set [16], 0.1 µM (≈ 0.0356 µg/mL); in data set [17], 5.3 µM (≈ 1.89 µg/mL); in data set [19] it was 5.1 µM (≈ 1.82 µg/mL). The MTL in [12] turned out to be 6.5 µM. This compound displayed a logP in data set [21] of 3.28. The same compound yielded an MIC80 in data set [18] of 5.1 µM (≈ 1.82 µg/mL).
